In brackets after ≈: the same amount, converted by molar mass. Each block holds one molecule with its values, some of them ahead of it.
Assays:
Format in all cases: functional
Acinetobacter pittii [1] = assay: Antibacterial activity against Acinetobacter genomosp. 3 isolate 128 by Etest method in presence of efflux pump inhibitor CCCP
Acinetobacter pittii [2] = assay: Antibacterial activity against Acinetobacter genomosp. 3 isolate 103 by Etest method in presence of cloxacillin
Summary of the method: (§1)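 MICs for AG3 clinical isolates were read by Etest following the manufacturer's instructions. Isolates were stored at –80°C in 10% Brucella glycerol broth before testing.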

Acinetobacter pittii [3] = assay: Antibacterial activity against Acinetobacter genomosp. 3 isolate 56 by Etest method; summary of the method: as §1
Escherichia coli [4] = assay: Antibacterial activity against Escherichia coli DH5alpha carrying ampC gene of Acinetobacter genomosp. 3 isolate 103 by Etest method
Summary of the method: (§2)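 E. coli DH5α expressing the AG3 isolate ampC gene, PCR-amplified (high-fidelity system, 28 cycles) and cloned into BamHI/HindIII sites of pBGS18 (kanamycin marker) under the CTX-M-14 β-lactamase promoter. Grown at 37°C in LB, with kanamycin 50 µg/ml when needed. β-Lactam MICs determined by Etest per the manufacturer's instructions.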

Acinetobacter pittii [5] = assay: Antibacterial activity against Acinetobacter genomosp. 3 isolate 195 by Etest method; summary of the method: as §1
Acinetobacter pittii [6] = assay: Antibacterial activity against Acinetobacter genomosp. 3 isolate 14 by Etest method in presence of efflux pump inhibitor CCCP
Acinetobacter pittii [7] = assay: Antibacterial activity against Acinetobacter genomosp. 3 isolate 243 by Etest method in presence of efflux pump inhibitor PAN
Acinetobacter pittii [8] = assay: Antibacterial activity against Acinetobacter genomosp. 3 isolate 21 by Etest method in presence of cloxacillin; summary of the method: as §1
Acinetobacter pittii [9] = assay: Antibacterial activity against Acinetobacter genomosp. 3 isolate 243 by Etest method; summary of the method: as §1
Acinetobacter pittii [10] = assay: Antibacterial activity against Acinetobacter genomosp. 3 isolate 21 by Etest method in presence of cloxacillin and efflux pump inhibitor PAN
Acinetobacter pittii [11] = assay: Antibacterial activity against Acinetobacter genomosp. 3 isolate 20 by Etest method; summary of the method: as §1
Acinetobacter pittii [12] = assay: Antibacterial activity against Acinetobacter genomosp. 3 isolate 56 by Etest method in presence of efflux pump inhibitor CCCP
Acinetobacter pittii [13] = assay: Antibacterial activity against Acinetobacter genomosp. 3 isolate 69 by Etest method; summary of the method: as §1
Acinetobacter pittii [14] = assay: Antibacterial activity against Acinetobacter genomosp. 3 isolate 56 by Etest method in presence of efflux pump inhibitor PAN
Acinetobacter pittii [15] = assay: Antibacterial activity against Acinetobacter genomosp. 3 isolate 65 by Etest method; summary of the method: as §1
Acinetobacter pittii [16] = assay: Antibacterial activity against Acinetobacter genomosp. 3 isolate 14 by Etest method in presence of efflux pump inhibitor PAN
Acinetobacter pittii [17] = assay: Antibacterial activity against Acinetobacter genomosp. 3 isolate 243 by Etest method in presence of cloxacillin and efflux pump inhibitor CCCP
Acinetobacter pittii [18] = assay: Antibacterial activity against Acinetobacter genomosp. 3 isolate 52 by Etest method in presence of efflux pump inhibitor PAN
Acinetobacter pittii [19] = assay: Antibacterial activity against Acinetobacter genomosp. 3 isolate 103 by Etest method; summary of the method: as §1
Acinetobacter pittii [20] = assay: Antibacterial activity against Acinetobacter genomosp. 3 isolate 109 by Etest method in presence of efflux pump inhibitor CCCP
Acinetobacter pittii [21] = assay: Antibacterial activity against Acinetobacter genomosp. 3 isolate 109 by Etest method in presence of efflux pump inhibitor PAN
Acinetobacter pittii [22] = assay: Antibacterial activity against Acinetobacter genomosp. 3 isolate 56 by Etest method in presence of cloxacillin; summary of the method: as §1
Acinetobacter pittii [23] = assay: Antibacterial activity against Acinetobacter genomosp. 3 isolate 90 by Etest method in presence of cloxacillin; summary of the method: as §1
Acinetobacter pittii [24] = assay: Antibacterial activity against Acinetobacter genomosp. 3 isolate 67 by Etest method in presence of cloxacillin and efflux pump inhibitor CCCP
Acinetobacter pittii [25] = assay: Antibacterial activity against Acinetobacter genomosp. 3 isolate 60 by Etest method in presence of cloxacillin and efflux pump inhibitor PAN
Acinetobacter pittii [26] = assay: Antibacterial activity against Acinetobacter genomosp. 3 isolate 65 by Etest method in presence of cloxacillin and efflux pump inhibitor PAN
Acinetobacter pittii [27] = assay: Antibacterial activity against Acinetobacter genomosp. 3 isolate 60 by Etest method in presence of efflux pump inhibitor PAN
Acinetobacter pittii [28] = assay: Antibacterial activity against Acinetobacter genomosp. 3 isolate 14 by Etest method in presence of cloxacillin and efflux pump inhibitor […]
Acinetobacter pittii [29] = assay: Antibacterial activity against Acinetobacter genomosp. 3 isolate 195 by Etest method in presence of efflux pump inhibitor CCCP
Acinetobacter pittii [30] = assay: Antibacterial activity against Acinetobacter genomosp. 3 isolate 90 by Etest method in presence of cloxacillin and efflux pump inhibitor PAN
Acinetobacter pittii [31] = assay: Antibacterial activity against Acinetobacter genomosp. 3 isolate 20 by Etest method in presence of cloxacillin and efflux pump inhibitor PAN
Acinetobacter pittii [32] = assay: Antibacterial activity against Acinetobacter genomosp. 3 isolate 67 by Etest method; summary of the method: as §1
Acinetobacter pittii [33] = assay: Antibacterial activity against Acinetobacter genomosp. 3 isolate 52 by Etest method; summary of the method: as §1
Acinetobacter pittii [34] = assay: Antibacterial activity against Acinetobacter genomosp. 3 isolate 195 by Etest method in presence of efflux pump inhibitor PAN
Acinetobacter pittii [35] = assay: Antibacterial activity against Acinetobacter genomosp. 3 isolate 20 by Etest method in presence of cloxacillin and efflux pump inhibitor CCCP
Acinetobacter pittii [36] = assay: Antibacterial activity against Acinetobacter genomosp. 3 isolate 60 by Etest method in presence of cloxacillin and efflux pump inhibitor CCCP
Acinetobacter pittii [37] = assay: Antibacterial activity against Acinetobacter genomosp. 3 isolate 69 by Etest method in presence of efflux pump inhibitor PAN
Acinetobacter pittii [38] = assay: Antibacterial activity against Acinetobacter genomosp. 3 isolate 90 by Etest method in presence of efflux pump inhibitor PAN
Acinetobacter pittii [39] = assay: Antibacterial activity against Acinetobacter genomosp. 3 isolate 69 by Etest method in presence of cloxacillin and efflux pump inhibitor PAN
Acinetobacter pittii [40] = assay: Antibacterial activity against Acinetobacter genomosp. 3 isolate 14 by Etest method in presence of cloxacillin; summary of the method: as §1
Acinetobacter pittii [41] = assay: Antibacterial activity against Acinetobacter genomosp. 3 isolate 65 by Etest method in presence of efflux pump inhibitor PAN
Escherichia coli [42] = assay: Antibacterial activity against Escherichia coli DH5alpha carrying ampC gene of Acinetobacter genomosp. 3 isolate 109 by Etest method; summary of the method: as §2
Acinetobacter pittii [43] = assay: Antibacterial activity against Acinetobacter genomosp. 3 isolate 14 by Etest method in presence of cloxacillin and efflux pump inhibitor PAN
Acinetobacter pittii [44] = assay: Antibacterial activity against Acinetobacter genomosp. 3 isolate 109 by Etest method; summary of the method: as §1
Acinetobacter pittii [45] = assay: Antibacterial activity against Acinetobacter genomosp. 3 isolate 21 by Etest method in presence of efflux pump inhibitor PAN
Escherichia coli [46] = assay: Antibacterial activity against Escherichia coli DH5alpha carrying ampC gene of Acinetobacter genomosp. 3 isolate 20 by Etest method; summary of the method: as §2
Escherichia coli [47] = assay: Antibacterial activity against Escherichia coli DH5alpha carrying ampC gene of Acinetobacter genomosp. 3 isolate 14 by Etest method; summary of the method: as §2
Escherichia coli [48] = assay: Antibacterial activity against Escherichia coli DH5alpha by Etest method
Summary of the method: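 E. coli DH5α host strain, grown at 37°C in LB medium. MICs of β-lactams determined by Etest following the manufacturer's instructions.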

Acinetobacter pittii [49] = assay: Antibacterial activity against Acinetobacter genomosp. 3 isolate 109 by Etest method in presence of cloxacillin; summary of the method: as §1
Acinetobacter pittii [50] = assay: Antibacterial activity against Acinetobacter genomosp. 3 isolate 67 by Etest method in presence of cloxacillin and efflux pump inhibitor PAN

MIC (Acinetobacter pittii [1]): > 256 µg/mL
MIC (Acinetobacter pittii [2]): 192 µg/mL
MIC (Acinetobacter pittii [3]): > 256 µg/mL
MIC (Escherichia coli [4]): > 256 µg/mL
MIC (Acinetobacter pittii [5]): > 256 µg/mL
MIC (Acinetobacter pittii [6]): > 256 µg/mL
MIC (Acinetobacter pittii [7]): > 256 µg/mL
MIC (Acinetobacter pittii [8]): > 256 µg/mL
MIC (Acinetobacter pittii [9]): > 256 µg/mL
MIC (Acinetobacter pittii [10]): 192 µg/mL
MIC (Acinetobacter pittii [11]): > 256 µg/mL
MIC (Acinetobacter pittii [12]): 96 µg/mL
MIC (Acinetobacter pittii [13]): > 256 µg/mL
MIC (Acinetobacter pittii [14]): > 256 µg/mL
MIC (Acinetobacter pittii [15]): > 256 µg/mL
MIC (Acinetobacter pittii [16]): > 256 µg/mL
MIC (Acinetobacter pittii [17]): 12 µg/mL
MIC (Acinetobacter pittii [18]): > 256 µg/mL
MIC (Acinetobacter pittii [19]): > 256 µg/mL
MIC (Acinetobacter pittii [20]): > 256 µg/mL
MIC (Acinetobacter pittii [21]): > 256 µg/mL
MIC (Acinetobacter pittii [22]): > 256 µg/mL
MIC (Acinetobacter pittii [23]): 192 µg/mL
MIC (Acinetobacter pittii [24]): 24 µg/mL
MIC (Acinetobacter pittii [25]): > 256 µg/mL
MIC (Acinetobacter pittii [26]): 128 µg/mL
MIC (Acinetobacter pittii [27]): > 256 µg/mL
MIC (Acinetobacter pittii [28]): 24 µg/mL
MIC (Acinetobacter pittii [29]): > 256 µg/mL
MIC (Acinetobacter pittii [30]): 64 µg/mL
MIC (Acinetobacter pittii [31]): > 256 µg/mL
MIC (Acinetobacter pittii [32]): > 256 µg/mL
MIC (Acinetobacter pittii [33]): > 256 µg/mL
MIC (Acinetobacter pittii [34]): > 256 µg/mL
MIC (Acinetobacter pittii [35]): 24 µg/mL
MIC (Acinetobacter pittii [36]): 28 µg/mL
MIC (Acinetobacter pittii [37]): > 256 µg/mL
MIC (Acinetobacter pittii [38]): > 256 µg/mL
MIC (Acinetobacter pittii [39]): > 256 µg/mL
MIC (Acinetobacter pittii [40]): 128 µg/mL
MIC (Acinetobacter pittii [41]): > 256 µg/mL
MIC (Escherichia coli [42]): > 256 µg/mL
MIC (Acinetobacter pittii [43]): 128 µg/mL
MIC (Acinetobacter pittii [44]): > 256 µg/mL
MIC (Acinetobacter pittii [45]): > 256 µg/mL
MIC (Escherichia coli [46]): > 256 µg/mL
MIC (Escherichia coli [47]): > 256 µg/mL
MIC (Escherichia coli [48]): 3 µg/mL (≈ 7.57 µM)
MIC (Acinetobacter pittii [49]): 128 µg/mL
MIC (Acinetobacter pittii [50]): 128 µg/mL
SMILES: CC(=O)OCC1=C(C(=O)O)N2C(=O)[C@@H](NC(=O)Cc3cccs3)[C@H]2SC1 [CEPHALOTHIN]

SMILES: C[C@@H](O)[C@H]1C(=O)N2C(C(=O)O)=C(S[C@@H]3CN[C@H](C(=O)N(C)C)C3)[C@H](C)[C@H]12 [MEROPENEM]
MIC (Acinetobacter pittii [1]): 0.19 µg/mL
MIC (Acinetobacter pittii [2]): 1.5 µg/mL
MIC (Acinetobacter pittii [3]): 0.38 µg/mL (≈ 0.991 µM)
MIC (Escherichia coli [4]): 0.023 µg/mL (≈ 0.06 µM)
MIC (Acinetobacter pittii [5]): 1 µg/mL (≈ 2.61 µM)
MIC (Acinetobacter pittii [6]): 0.25 µg/mL
MIC (Acinetobacter pittii [7]): 0.19 µg/mL
MIC (Acinetobacter pittii [8]): 0.5 µg/mL
MIC (Acinetobacter pittii [9]): 0.25 µg/mL (≈ 0.652 µM)
MIC (Acinetobacter pittii [10]): 0.64 µg/mL
MIC (Acinetobacter pittii [11]): 6 µg/mL (≈ 15.6 µM)
MIC (Acinetobacter pittii [12]): 0.25 µg/mL
MIC (Acinetobacter pittii [13]): 0.25 µg/mL (≈ 0.652 µM)
MIC (Acinetobacter pittii [14]): 0.094 µg/mL
MIC (Acinetobacter pittii [15]): 0.5 µg/mL (≈ 1.3 µM)
MIC (Acinetobacter pittii [16]): 0.25 µg/mL
MIC (Acinetobacter pittii [17]): 0.094 µg/mL
MIC (Acinetobacter pittii [18]): 0.38 µg/mL
MIC (Acinetobacter pittii [19]): 3 µg/mL (≈ 7.82 µM)
MIC (Acinetobacter pittii [20]): 0.25 µg/mL
MIC (Acinetobacter pittii [21]): 0.25 µg/mL
MIC (Acinetobacter pittii [22]): 0.38 µg/mL
MIC (Acinetobacter pittii [23]): 1 µg/mL
MIC (Acinetobacter pittii [24]): 0.19 µg/mL
MIC (Acinetobacter pittii [25]): 0.75 µg/mL
MIC (Acinetobacter pittii [26]): 0.38 µg/mL
MIC (Acinetobacter pittii [27]): 0.19 µg/mL
MIC (Acinetobacter pittii [28]): 0.25 µg/mL
MIC (Acinetobacter pittii [29]): 0.5 µg/mL
MIC (Acinetobacter pittii [30]): 0.25 µg/mL
MIC (Acinetobacter pittii [31]): 3 µg/mL
MIC (Acinetobacter pittii [32]): 0.5 µg/mL (≈ 1.3 µM)
MIC (Acinetobacter pittii [33]): 0.5 µg/mL (≈ 1.3 µM)
MIC (Acinetobacter pittii [34]): 1 µg/mL
MIC (Acinetobacter pittii [35]): 1.5 µg/mL
MIC (Acinetobacter pittii [36]): 0.25 µg/mL
MIC (Acinetobacter pittii [37]): 0.25 µg/mL
MIC (Acinetobacter pittii [38]): 0.38 µg/mL
MIC (Acinetobacter pittii [39]): 0.38 µg/mL
MIC (Acinetobacter pittii [40]): 0.25 µg/mL
MIC (Acinetobacter pittii [41]): 0.25 µg/mL
MIC (Escherichia coli [42]): 0.032 µg/mL (≈ 0.0834 µM)
MIC (Acinetobacter pittii [43]): 0.38 µg/mL
MIC (Acinetobacter pittii [44]): 0.38 µg/mL (≈ 0.991 µM)
MIC (Acinetobacter pittii [45]): 0.47 µg/mL
MIC (Escherichia coli [46]): 0.023 µg/mL (≈ 0.06 µM)
MIC (Escherichia coli [47]): 0.023 µg/mL (≈ 0.06 µM)
MIC (Escherichia coli [48]): 0.008 µg/mL (≈ 0.0209 µM)
MIC (Acinetobacter pittii [49]): 0.25 µg/mL
MIC (Acinetobacter pittii [50]): 0.25 µg/mL

Reference: ChEMBL document CHEMBL1649124, “Genetic variability among ampC genes from acinetobacter genomic species 3” (Antimicrob Agents Chemother, 2009)
